Hits are enriched below; roughly 2.2% of the tested compounds scored in any of these assays.
BaF3 parental – parental Ba/F3 cell viability inhibition, counter-screen for JAK2V617F inhibitor project, murine pro-B, CellTiter-Glo luminescence. CellTiter-Glo ATP luminescence. inhibition, % at 5.6 µM. actives 1.1% (n = 220,000). AID 1486, 2009;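 active means inhibition above a per-campaign cutoff, the mean inhibition of all tested compounds plus 3 SD, cut at about 27% in these data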;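 further: 0% = DMSO wells and 100% = JAK Inhibitor I control wells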
MT stabilize HCS – microtubule stabilizers in HeLa cells, primary screen, imaging, high-content imaging | actives 0.83% (n = 200,000) | HeLa tubulin immunostaining HCS, 24 h; share of cells brighter than vehicle mean+2SD | % tubulin-high responders, % at 10 µM | AID 2205, 2009;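 active means plate Z-score above 3 for both tubulin-high and condensed-nucleus cell shares, with cell loss under 80%, at 10 µM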;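 further: anti alpha tubulin signal scored within the nucleus-defined area of each cell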
APP transl inh – inhibitors of APP translation via 5'UTR reporter, primary screen, APP 5'UTR luciferase, SH-SY5Y cells; AID 1285, 2008; SH-SY5Y APP 5'UTR-luciferase reporter, luminescence; inhibition, % at 2 µM; actives 0.82% (n = 190,000);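 active means inhibition above a set limit, derived from the sample mean plus 3 SD, cut at about 45% in these data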
Ba/F3 V617F tox – reduced viability of JAK2V617F-dependent Ba/F3 cells, primary screen, JAK2V617F inhibitor project, cell-based, Ba/F3 EpoR-JAK2V617F, luminescence; inhibition, % at 5.6 µM; ATP luminescence; actives 1.1% (n = 220,000);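 active means inhibition above the campaign mean plus 3 SD over all tested compounds, cut at about 24% in these data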;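 further: cytokine-independent growth of Ba/F3 cells driven by EpoR plus mutant JAK2; 0% = DMSO-treated cells and 100% = JAK inhibitor I control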
IEC-6 cytotox – cytotoxicity in IEC-6 intestinal epithelial cells, primary screen, cytotoxicity control for KLF5 inhibitor project, cell-based, luminescence; IEC-6 cytotoxicity, luminescence viability; inhibition, % at 5 µM; actives 0.78% (n = 290,000); in the data active means inhibition above about 22%;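 further: 0% = plate median of test compound wells and 100% = cytotoxic reference compound wells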
bCat nuc transl – modulators of beta-catenin nuclear translocation, primary screen, imaging, HeLa cells, immunofluorescence, high-content. nuclear translocation activity, % at 5 µM. actives 0.3% (n = 190,000). AID 1665, 2009;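 active means nuclear translocation activity above 50% at 5 µM, with a well cell count of 50 or more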;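 further: per-cell ratio of nuclear to cytoplasmic median beta-catenin stain intensity; plate controls were DMSO negative control for no effect and GSK-3 inhibitor IX positive control for full effect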
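Technique: fluorescence imaging of beta-catenin antibody stain plus DAPI / Material: human HeLa cell line / Incubation: compound treatment 24 h, 37°C, 5% CO2 / Read-out basis: % activation of per-cell nuclear versus cytoplasmic median beta-catenin signal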
* marks the source's active call; other numbers are inactive results; . = not tested or not shown.

SMILES | BaF3 parental | MT stabilize HCS | APP transl inh | Ba/F3 V617F tox | IEC-6 cytotox | bCat nuc transl
Cc1ccccc1C1NC(=S)NC2=C1C(=O)CCC2 (centres undefined) | 4 | 3 | -5 | -3 | -7 | -4
COc1ccc(/C=C/C(=O)NC(=S)N2CCSCC2)cc1 | 5 | 3 | -14 | 5 | 0 | -3
COc1ccc(NC(=O)CN(c2ccc([N+](=O)[O-])cc2)S(=O)(=O)c2ccccc2)cc1 | -1 | 14* | 30 | -4 | -8 | 3
Cc1ccc(C)c(S(=O)(=O)N2C(=S)NC(=O)C2CC(C)C)c1 (centres undefined) | 3 | 1 | 77* | -2 | 1 | -2
O=C1CSC(c2cn(-c3ccccc3)nc2-c2cc3ccccc3oc2=O)N1Cc1ccccc1 (centres undefined) | 10 | 31* | 6 | 4 | 3 | .
CN1/C(=C/C(=S)NC(=O)C2CCC2)C(C)(C)c2ccccc21 | 30* | 3 | -2 | 6 | 5 | -4
COc1ccc(/C=C/C(=O)C23CC4CC(CC(C4)C2)C3)cc1CN1CCOCC1 | 6 | 6 | -12 | -3 | 6 | 5
O=C(CSc1nnc(NC(=O)c2ccccc2F)s1)NCc1ccco1 | . | . | . | . | 1 | .
c1ccc(C2C3=C(CCCC3)Nc3ncnn32)cc1 (centres undefined) | 2 | 2 | 18 | -3 | -5 | -3
CCN1CCN(Cc2c3ccccc3cc3ccccc23)CC1 | . | . | . | . | 0 | .
Cc1cc(C(F)(F)F)c(C#N)c(SCC(=O)Nc2nc3ccccc3s2)n1 | 1 | 2 | -180 | 1 | 5 | 4
Cc1cc(C)c2cc(CN(Cc3ccco3)C(=S)NCC3CCCO3)c(=O)[nH]c2c1 (centres undefined) | 0 | 3 | 1 | -6 | -2 | -1
COc1cc(S(=O)(=O)Nc2cccc(C)c2)ccc1N=Cc1c(C)[nH]n(-c2ccccc2)c1=O | 7 | 18* | 9 | 0 | 13 | -2
O=C(CS(=O)(=O)c1ccccc1)Nc1ccc(Cl)cn1 | . | . | . | . | 4 | .
CCCCC1=CC2=CC(=O)C(C)(OC(=O)CC)C(=O)C2=CN1C1CCCC1 (centres undefined) | . | . | . | . | . | -1
CN1CCN(Cc2nc3ccccc3c(=O)n2Cc2nc(-c3ccc4ccccc4c3)cs2)CC1 | 10 | 41 | 2 | 102* | 20 | 15
COC(=O)c1ccc(COc2ccc(/C=N/NC(N)=S)cc2)o1 | 2 | . | . | 4 | -1 | -1
COC(=O)C1C(=O)C=C(Nc2ccc(F)cc2)CC1c1ccc(OC)cc1 (centres undefined) | 8 | 3 | -5 | 3 | 2 | 0
O=[N+]([O-])c1cc2c(c(CSc3ncccn3)c1)OCOC2 | 2 | 3 | 11 | -3 | 1 | 2
O=C1c2ccccc2S(=O)(=O)c2cc(C(=O)N(c3ccccn3)c3ccccn3)ccc21 | -1 | 3 | -6 | -4 | -1 | -3
O=C(CNC(=O)c1ccc(F)cc1)c1ccc(Cl)cc1 | . | . | . | . | 2 | .
Cn1c(=O)n(C)c2cc(NC(=O)COc3ccc(Cl)cc3)ccc21 | 7 | 4 | -10 | 4 | 3 | -2
CS(=O)(=O)c1ccc(NC(=O)c2cccc(S(=O)(=O)N3CCN(Cc4ccccc4)CC3)c2)cc1 | . | . | . | . | -8 | .
Cc1c(NS(=O)(=O)c2cccs2)cccc1-c1nc2cccnc2s1 | 4 | . | . | 1 | 0 | 0
Cc1ccc(-n2nc3cc(C)c(NC(=S)NC(=O)/C=C/c4ccco4)cc3n2)cc1 | 63* | 3 | -43 | 68* | 3 | 0
SMILES | BaF3 parental | MT stabilize HCS | APP transl inh | Ba/F3 V617F tox | IEC-6 cytotox | bCat nuc transl
O=C(Nc1ccc2c(c1)OCO2)C(=O)c1c[nH]c2ccccc12 | . | . | . | . | 17 | .
COc1ccccc1/C=C/C(=O)NNC(=O)c1cccs1 | 1 | 3 | -23 | -1 | 0 | 0
CCOc1ccc2[nH]c(=O)c(CN(CC3COCCO3)C(=O)c3ccco3)cc2c1 (centres undefined) | . | . | . | . | . | -3
COC(=O)CSC1=C(C#N)C(c2ccc(C)o2)CC(=O)N1 (centres undefined) | 43* | 17* | -8 | 7 | 6 | 2
c1ccc(-c2c[n+]3c(n2-c2ccccc2)SCC3)cc1 | 61* | . | . | 66* | -1 | 0
COC(=O)c1cc(Cl)c(NC(=O)C(C)C)cc1OC | 4 | 2 | -19 | 0 | -8 | 0
O=C(Cc1cccc2ccccc12)N/N=C/c1ccc(Sc2cccc3cccnc23)o1 | 1 | 3 | 54* | -4 | 0 | .
O=C(Nc1cccnc1Cl)c1ccc(S(=O)(=O)N2CCCCCC2)cc1 | 4 | 2 | 90* | 0 | -2 | -6
Cc1cc2nc(N=C(N)N)nc(C)c2cc1C | 65* | 9 | -47 | 73* | 15 | 7
Cc1cc2c(cc1C)C(c1cc(Br)ccc1F)CC(=O)N2 (centres undefined) | 6 | 27* | 21 | 1 | 13 | 23
COc1cccc2sc(NN)nc12 | 2 | 3 | -26 | 2 | 10 | -1
CCOc1ccc(C2=Nc3ccccc3C(c3ccc(N4CCOCC4)cc3)=NN2)cc1 | -1 | 35* | -63 | -5 | -6 | .
O=C(CCN1C(=O)COc2ccccc21)N1CCN(c2ccccn2)CC1 | 88* | 3 | 18 | 3 | -1 | .
COc1ccc(S(=O)(=O)Nc2cc([N+](=O)[O-])ccc2OC)cc1 | 7 | 28* | 7 | 1 | 3 | 7
CCOC(=O)N1CCN(Cc2nc3cc(NC(=O)CC)ccc3n2C)CC1 | . | . | . | . | -6 | .
COc1ccc(-c2ncncc2-c2csc(C)n2)c(O)c1 | 32* | 4 | 0 | -2 | -2 | 0
N#Cc1c(N)nc2c(c1-c1ccc3c(c1)OCO3)CCc1ccccc1-2 | 8 | 26* | . | 2 | 7 | 6
CCc1cc2c(=O)c(-c3ccc4c(c3)OCCO4)c(C)oc2cc1OS(C)(=O)=O | 6 | 11* | -11 | 1 | -1 | 2
CCNC(=S)NNC(=O)c1cc(-c2ccc(OCC)cc2)nc2ccccc12 | 31* | 3 | -127 | 24* | 14 | 2
COc1ccc(C2OC(=O)Cc3cc(OC)c(OC)cc32)cc1 (centres undefined) | 2 | 3 | 5 | 0 | -4 | 2
CC1C(=O)NN=C1C(=O)N/N=C/c1ccco1 (centres undefined) | 4 | 3 | 72* | 5 | 6 | 1
CCOC(=O)C1=C(C)N=C2SC=C(C)N2C1c1ccc(OC)cc1 (centres undefined) | 6 | 12* | 5 | -2 | 1 | 16
CNc1ccccc1C(C)(C)c1cc(-c2cccc(Br)c2)no1 | 76* | 5 | 11 | 62* | 4 | 0
